This is a sample that favours compounds with a hit; in the whole collection about 2.8% have one here.
SIRT5 inh: blocks human SIRT5 desuccinylation of peptide | Q9NXA8 | Purified SirT5, succinyl-peptide AMC, trypsin-coupled fluorescence | inhibition, % at 15 µM | 330,000 tested, 1.1% active | AID 652115; in the data active means inhibition above about 15%; inconclusive means no clear call, values can overlap the other calls
Target sequence (Q9NXA8 whole entry, looked up): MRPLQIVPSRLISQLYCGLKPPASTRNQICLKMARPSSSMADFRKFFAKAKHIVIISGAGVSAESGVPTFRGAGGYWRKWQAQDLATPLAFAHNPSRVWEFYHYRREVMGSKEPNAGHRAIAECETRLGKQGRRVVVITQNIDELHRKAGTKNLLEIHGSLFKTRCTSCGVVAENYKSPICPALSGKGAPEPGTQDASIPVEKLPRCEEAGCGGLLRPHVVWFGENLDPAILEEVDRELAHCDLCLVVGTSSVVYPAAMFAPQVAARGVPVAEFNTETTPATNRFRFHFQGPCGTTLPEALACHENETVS
E-selectin induc: E-selectin induction on HUVECs; 260,000 tested, 0.37% active; HUVEC E-selectin immunofluorescence imaging; normalized: neutral wells 0, TNF-alpha wells 100; activation, % at 7.58 µM; AID 686992;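 active means mean E-selectin-positive cell signal at least 10% of the positive control, reached in at least 60% of replicates, without over 20% cell loss; inconclusive means no rule given, readout overlaps actives, possibly toxicity-flagged; inactive means the rest, including those meeting only one limit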
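Assay system: HUVEC primary endothelial cells. Input: 3,000 HUVEC seeded per well. Doses: one compound dose added by pin transfer. Read-out basis: % PE-positive cells. Benchmarks: TNF-alpha high, DMSO low. Detection: immunofluorescence imaging. Buffer or medium: EGM-2, gelatin.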
DENV2 CPE rescue: DENV2-induced cell death inhibition; DENV2-infected cells, cytopathic effect rescue, plate reader; 350,000 tested, 1.7% active; CPE inhibition, % at 9.99 µM; in the data active means CPE inhibition above about 20%, passing the limit was not always enough; inconclusive means no clear call, values can overlap the other calls; tested in BHK-21 cells
Of the large screens only hits and unclear results are named; the others gave an inactive call; ! = a repeat was not active.

Cc1[nH]nc2c1C(c1ccco1)C(C#N)=C(N)O2 (stereo unspecified)	E-selectin induc 114
O=C(C[C@@H]1CC[C@@H]2[C@H](COC[C@H](O)CN2C(=O)c2ccccn2)O1)N1CCN(c2ccccc2)CC1	none
CN(C(=O)CSc1nncn1-c1ccccc1)C1CCS(=O)(=O)C1 (stereo unspecified)	none
C[C@]12C(=O)N(c3ccc(F)cc3)C(=O)N1[C@H]1c3ccccc3OC[C@@H]1[C@H]2c1ccccc1	none (no result: SIRT5 inh)
CCN(CCCNC(=O)C1CCC(=O)N1Cc1ccc(C)cc1)c1cccc(C)c1 (stereo unspecified)	SIRT5 inh 16.7 (no result: E-selectin induc, DENV2 CPE rescue)
CC(C)CC#Cc1ccc2c(c1)O[C@H](CN(C)C(=O)c1cnccn1)[C@H](C)CN([C@@H](C)CO)S2(=O)=O	none
COC(=O)C[C@@H]1CC[C@H]2[C@H](COc3ccc(NC(=O)c4cccc(Cl)c4)cc3C(=O)N2C)O1	none
COc1ccc(S(=O)(=O)NC[C@@H]2CC[C@H]3[C@H](CN3Cc3cc(F)ccc3F)O2)cc1	none (no result: E-selectin induc)
COc1ccc(S(=O)(=O)N2C[C@@H](O)COC[C@H]3O[C@@H](CC(=O)NCCCN4CCOCC4)CC[C@@H]32)cc1	none
CCN(CC(=O)Nc1ccccc1OC)CC(=O)Nc1ccccc1-c1ccccc1	DENV2 CPE rescue inconclusive (no result: SIRT5 inh)
C[C@@H]1CCCCO[C@@H](CN(C)CC2CCCCC2)[C@H](C)CN([C@H](C)CO)C(=O)c2cc(NS(=O)(=O)c3ccc(F)cc3)ccc2O1	none
CCCNC(=O)N1CC(=O)N2[C@H](CO)[C@@H](c3ccc(C#Cc4ccc(F)cc4)cc3)[C@@H]2C1	none
Cc1cc(C(=O)Nc2cccc3c2O[C@@H](CN(C)C(=O)Nc2ccccc2)[C@@H](C)CN([C@H](C)CO)C3=O)n(C)n1	none
C[C@@H]1CN([C@H](C)CO)C(=O)Cc2cc(NC(=O)Cc3cn(C)c4ccccc34)ccc2O[C@@H]1CN(C)Cc1ccccc1	none
C[C@H]1CN([C@@H](C)CO)C(=O)Cc2cc(NS(C)(=O)=O)ccc2O[C@@H]1CN(C)Cc1ccc(Oc2ccccc2)cc1	E-selectin induc 169
CCOC(=O)c1c(/N=C/C2C(=O)CCCC2=O)sc2c1CCCC2	none (no result: E-selectin induc)
CC(C)(C)N(Cc1ccccc1)C(=O)COC(=O)C1CCN(c2ccc(C(F)(F)F)cn2)CC1	DENV2 CPE rescue 44 (no result: E-selectin induc)
CO[C@@H]1CN(C)C(=O)c2cc(NC(=O)CC(F)(F)F)ccc2OC[C@@H](C)N(C(C)=O)C[C@@H]1C	none
O=C(Nc1ccc2c(c1)[C@@H]1C[C@H](CC(=O)N3CCc4ccccc4C3)O[C@H](CO)[C@@H]1O2)c1cccnc1	none
C[C@@H]1CN([C@@H](C)CO)C(=O)c2cc(NC(=O)Nc3ccc(C(F)(F)F)cc3)ccc2O[C@@H]1CN(C)S(=O)(=O)c1ccc(F)cc1	none
C[C@@H]1CCCCO[C@@H](CN(C)C(=O)CCC(F)(F)F)[C@H](C)CN([C@@H](C)CO)C(=O)c2cc(NC(=O)c3ccncc3)ccc2O1	none (no result: SIRT5 inh)
O=C(NCc1cccnc1)c1nc(-c2ccc(C(F)(F)F)cc2)no1	none
C[C@@H]1CCCCO[C@H](CN(C)Cc2ccc(C(=O)O)cc2)[C@H](C)CN([C@H](C)CO)C(=O)c2cc(NC(=O)c3ccncc3)ccc2O1	DENV2 CPE rescue 42
CCS(=O)(=O)N1CCCCN2[C@H](C1)[C@@H](c1ccc(-c3ccccc3)cc1)[C@@H]2CO	SIRT5 inh 16
COc1ccc(S(=O)(=O)Nc2ccc3c(c2)C(=O)N([C@@H](C)CO)C[C@H](C)[C@@H](CN(C)Cc2ccc(Cl)c(Cl)c2)O3)cc1	E-selectin induc 80.0, DENV2 CPE rescue inconclusive
CCc1nnc(NC(=O)CCS(=O)(=O)Cc2ccccc2)s1	none
COc1ccc(S(=O)(=O)Nc2ccc3c(c2)C(=O)N([C@@H](C)CO)C[C@@H](C)[C@@H](CN(C)Cc2ccc(Oc4ccccc4)cc2)O3)cc1	SIRT5 inh 35
C[C@@H]1CCCCO[C@@H](CN(C)C(=O)Nc2ccc3c(c2)OCO3)[C@@H](C)CN([C@@H](C)CO)C(=O)c2cc(NC(=O)Cc3ccccc3)ccc2O1	none (no result: SIRT5 inh)
C[C@@H]1CN([C@@H](C)CO)C(=O)Cc2cc(NS(=O)(=O)c3ccc(F)cc3)ccc2O[C@@H]1CN(C)S(=O)(=O)c1ccc(Cl)cc1	E-selectin induc 102 (no result: SIRT5 inh)
C[C@@H]1CCCCO[C@@H](CN(C)S(=O)(=O)c2cccs2)[C@H](C)CN([C@@H](C)CO)C(=O)c2cc(NC(=O)Nc3ccc(C(F)(F)F)cc3)ccc2O1	none
C[C@@H]1CN([C@H](C)CO)C(=O)c2cc(NC(=O)NC3CCCCC3)ccc2O[C@@H](C)CCCCO[C@@H]1CN(C)S(=O)(=O)c1ccc(F)cc1	none
C[C@H]1CCCCO[C@H](CN(C)C(=O)C2CCCCC2)[C@@H](C)CN([C@@H](C)CO)C(=O)c2cc(N(C)C)ccc2O1	none (no result: SIRT5 inh, DENV2 CPE rescue)
C[C@@H]1CN([C@H](C)CO)C(=O)Cc2cc(NC(=O)Nc3ccccc3)ccc2O[C@@H]1CN(C)S(=O)(=O)c1ccc(Cl)cc1	none (no result: SIRT5 inh, DENV2 CPE rescue)
O=C(CCn1c2c(c3ccccc31)CCCC2)NNC(=O)c1ccc([N+](=O)[O-])cc1	none
CN(Cc1ccccc1)C(c1ccnc2ccccc12)c1nnnn1-c1ccc2c(c1)OCCO2 (stereo unspecified)	SIRT5 inh 39
O=C(NCc1ccccn1)C(=O)NCC1OCCN1S(=O)(=O)c1ccc(Br)cc1 (stereo unspecified)	DENV2 CPE rescue 64
C[C@@H]1CN([C@@H](C)CO)S(=O)(=O)c2ccc(C#Cc3ccccc3F)cc2O[C@@H]1CN(C)C	none
O=C([C@H]1[C@H](CO)[C@H]2Cn3c(ccc(-c4cccnc4)c3=O)[C@@H]1N2CCC(F)(F)F)N1CCCCC1	none
O=C(C[C@H]1CC[C@H](NC(=O)CC2CC2)[C@@H](CO)O1)NCc1ccccc1	none
CN(C)CC(=O)Nc1ccc2c(c1)[C@@H]1C[C@H](CC(=O)NCCc3ccccc3)O[C@@H](CO)[C@@H]1O2	DENV2 CPE rescue inconclusive
Cc1noc(C)c1S(=O)(=O)Nc1ccc2c(c1)CC(=O)N([C@H](C)CO)C[C@H](C)[C@H](CN(C)Cc1ccccc1)O2	none
CC(C)(C)OC(=O)N1CCC(NC(=O)c2nc[nH]c2C(=O)NCc2ccccc2)CC1	DENV2 CPE rescue 34 (no result: SIRT5 inh)
CC(C)c1cn(CC[C@H]2CC[C@@H](NC(=O)C3CC3)[C@@H](CO)O2)nn1	none
CCC(=O)N1[C@H](CO)[C@H](c2ccc(-c3ccccc3OC)cc2)C12CN(C(C)=O)C2	none
O=C(NCc1ccco1)C1CCCN(c2ncnc3c2nc2n3CCCCC2)C1 (stereo unspecified)	DENV2 CPE rescue 25 (no result: E-selectin induc)
COCC(=O)N1C[C@@H]2[C@H](c3ccccc31)[C@H](CO)N2C(=O)Nc1ccccc1Cl	DENV2 CPE rescue 27
O=C(Cc1ccc(S(=O)(=O)N2CCOCC2)s1)NCC(=O)Nc1ccccc1Br	DENV2 CPE rescue 126.3
Cc1ccc2c(c1)C=CC(C#N)N2C(=O)c1ccccc1 (stereo unspecified)	none (no result: E-selectin induc)
C[C@@H]1CN([C@H](C)CO)C(=O)c2cccc(NS(=O)(=O)c3cccs3)c2O[C@@H]1CN(C)S(=O)(=O)c1ccccc1	none
C[C@H](CO)N1C[C@H](C)[C@H](CN(C)Cc2ccc(-c3ccccc3)cc2)Oc2ccc(NS(C)(=O)=O)cc2C1=O	none
COc1ccc(NS(=O)(=O)c2ccc3c(c2)CCCN3C(C)=O)cc1	E-selectin induc 121
C/C=C/c1ccc([C@H]2[C@@H](CN(C)C(C)=O)N(C(=O)NCCC)[C@H]2CO)cc1	none (no result: DENV2 CPE rescue)

Compound activity (PubChem)
